# CSN inh – blocks human CSN-mediated cullin deneddylation. Q92905. Purified CSN, SCF-Nedd8-OG deneddylation, fluorescence polarization. inhibition, % at 12.5 µM. 360,000 tested, 0.38% active;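 active = pattern-corrected inhibition above about 35%, with an unprinted fluorescence ratio check between 0.5 and 1.5, limit read from the data, passing the limit was not always enough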;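 also: 0% = enzyme with substrate and 100% = substrate without enzyme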
#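 Detection – fluorescence polarization · System – HEK293T-derived human Csn5 enzyme · Controls – substrate-only high control, full reaction low control · Timing – 90 min, room temperature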
# Rpn11 inh – Rpn11 (human) deubiquitinase inhibition; human 26S proteasome, Ub4-pepOG fluorescence polarization; 20S core pre-blocked with epoxomicin; inhibition, % at 20 µM; 360,000 tested, 0.59% active; AID 588493;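 active = inhibition at 20 µM, scaled to each plate's controls, above about 33%, limit read from the data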
# Target sequence (O00487 whole entry, looked up): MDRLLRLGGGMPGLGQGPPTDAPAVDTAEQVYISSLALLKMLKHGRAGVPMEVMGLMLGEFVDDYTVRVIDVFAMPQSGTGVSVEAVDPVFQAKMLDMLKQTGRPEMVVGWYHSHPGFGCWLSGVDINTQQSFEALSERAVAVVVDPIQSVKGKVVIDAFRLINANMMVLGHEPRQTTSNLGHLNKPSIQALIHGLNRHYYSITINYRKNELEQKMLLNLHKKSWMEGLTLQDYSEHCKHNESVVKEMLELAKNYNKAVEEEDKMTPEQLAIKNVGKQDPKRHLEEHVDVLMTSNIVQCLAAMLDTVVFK
# IDE inh – inhibitors of human insulin-degrading enzyme in cells | inhibition, % at 5.59 µM | P14735 | HEK cells, FAbetaB cleavage, fluorescence polarization | 320,000 tested, 0.41% active;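 active = percent inhibition above the average of all tested compounds plus 3 SD, set per screening campaign, cut at about 16% in these data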;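 also: IDE supplied by intact live HEK cells; FP after avidin binding of uncleaved biotin substrate so inhibition keeps polarization high; 0% = DMSO wells and 100% = 60 µM reference IDE inhibitor Ii1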
# TPT1 inhibitor – inhibitors of Candida albicans tRNA 2'-phosphotransferase TPT1; AID 1962; inhibition, % at 5 µM; recombinant caTPT1, FP RNA substrate dephosphorylation; 300,000 tested, 0.81% active;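 active = inhibition above the mean of all tested compounds plus 3 SD, set per screening campaign, cut at about 24% in these data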;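 also: plate controls were DMSO alone for no effect and ferristatin control at 100 nM for full effect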
# HNF4A DNA FP – change in binding of human HNF4 alpha to DNA; HNF4a-FITC DNA binding, fluorescence polarization, 1 h; activity change, % at 10 µM; 360,000 tested, 0.3% active; in the data active = activity change above about 30%, passing the limit was not always enough
# IDE act – IDE (human) activation, cell-based; HEK cells, FAbeta-B cleavage, fluorescence polarization; 0% vehicle, 100% cell-free pure enzyme wells; activation, % at 5.96 µM; 340,000 tested, 0.073% active; AID 493087;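 active = activation above the mean of all tested compounds plus 3 SD, set per screening campaign, cut at about 17% in these data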
# caTPT1 confirm – TPT1 (C. albicans) inhibition, confirmation. shares compounds with TPT1 inhibitor. recombinant caTPT1, fluorescence polarization, RNase T1 coupled. inhibition, % at 5 µM. 2,400 tested, 74% active;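 active = inhibition above the primary screen limit, the mean inhibition of all tested compounds plus 3 SD, cut at about 25% in these data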
# RNase T1 counter – counter-screen for TPT1 inhibitors: inhibitors of Aspergillus oryzae RNase T1 | RNase T1 cleavage, fluorescence polarization, 1536-well | 2,400 tested, 83% active | shares compounds with TPT1 inhibitor | inhibition, % at 5 µM | AID 2153;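 active = inhibition above the solvent-only control well mean plus 3 SD, limit set per screening run, cut at about 23% in these data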;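 also: plate controls were DMSO wells with enzyme for no effect and wells without RNase T1 for full effect; inhibitors block cleavage so intact labeled substrate keeps polarization high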
# Target sequence (P00651 whole entry, looked up): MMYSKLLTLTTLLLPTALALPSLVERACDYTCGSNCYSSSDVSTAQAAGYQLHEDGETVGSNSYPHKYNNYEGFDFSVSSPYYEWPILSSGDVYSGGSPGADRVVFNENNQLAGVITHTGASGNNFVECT
# * hit, by the source's call; . = no result shown. Compounds with a hit are over-represented: about 1.7% of the library has one in this group of screens.
SMILES,CSN inh,Rpn11 inh,IDE inh,TPT1 inhibitor,HNF4A DNA FP,IDE act,caTPT1 confirm,RNase T1 counter
CN1C(=O)C(=CN2CCN(C(=O)c3ccco3)CC2)C(=O)N(C)C1=S,3,16,-2,10,5,4,.,.
O=c1[nH]c(=S)n(C2CC2)c(O)c1/C=N/Nc1ccccc1,-4,-1,0,0,1,-1,.,.
COC(=O)[C@@H]1N=C(c2ccc(OC)cc2)O[C@]12C(=O)N(C)c1ccc(Cl)cc12,-2,.,.,.,6,.,.,.
O=C1NC(=O)N(c2ccc(F)cc2)C(=O)/C1=C/c1ccsc1,10,4,8,16,1,2,.,.
CCn1c(O)c(/C=N/NC(=O)c2ccccc2)c(=O)n(CC)c1=S,12,25,2,94*,2,.,26*,34*
O=c1[nH]c(=O)n(Cc2ccccc2)c(O)c1/C=C1\C=Nc2ccccc21,5,.,2,58*,4,-2,18,27*
CCCCn1nnnc1C(CCSC)N1CCC2(CC1)C(=O)NCN2c1ccccc1 (stereo not drawn),2,-7,.,.,4,.,.,.
O=c1[nH]c(=O)n(-c2ccc(F)cc2)c(O)c1/C=C1\C=Nc2ccccc21,8,34,4,51*,0,-1,70*,77*
C=CCN1C(=O)NC(=O)/C(=C/c2cccn2C)C1=O,-3,4,2,52*,0,2,5,8
O=C1CC(=O)N(c2ccc(Cl)cc2)C(=O)N1,14,19,-1,14,12,-1,.,.
O=C1NC(=O)N(Cc2ccccc2)C(=O)/C1=C\N1CCCc2ccccc21,7,21,12,29*,0,-48,15,21
O=c1[nH]c(=O)n(-c2ccccc2F)c(O)c1/C=C1\C=Nc2ccccc21,12,23,6,56*,1,-7,18,29*
CN(C)CCN=Cc1c(O)n(Cc2ccc3c(c2)OCO3)c(=S)[nH]c1=O,-4,13,1,-2,1,7,.,.
Cc1cc(C(=O)OC(C)C(=O)Nc2ccccc2)c(C)n1C1CC1 (stereo not drawn),1,1,.,.,-3,.,.,.
Cn1cccc1/C=C1\C(=O)NC(=O)N(Cc2ccccc2)C1=O,0,10,0,25*,26,3,22,34*
COc1ccc(-n2c(O)c(/C=C3\C=Nc4ccc(Br)cc43)c(=O)[nH]c2=O)c(OC)c1,8,-90,-3,39*,0,-2,14,19
Cc1ccc(NC2=NCCCS2)cc1Cl,-2,-1,-3,2,-1,4,.,.
CCN(CC)CCCN=Cc1c(O)n(-c2ccccc2F)c(=O)[nH]c1=O,5,-3,2,1,0,0,.,.
O=c1[nH]c(O)c(Cc2ccc3c(c2)OCO3)c(=O)[nH]1,1,-4,3,-4,-1,4,.,.
O=C1NC(=O)N(Cc2ccccc2)C(=O)/C1=C\c1ccco1,27,29,3,66*,0,-8,17,23*
Cn1c(O)c(/C=C2\C=Nc3ccc(Br)cc32)c(=O)n(C)c1=O,8,19,5,28*,4,3,3,6
COc1cc(/C=C2\C(=O)NC(=O)N(c3ccc(C)cc3)C2=O)cc(OC)c1O,1,5,4,31*,2,-2,12,19
Clc1ccc(C(Cn2ccnc2)OCc2csc3c(Cl)cccc23)c(Cl)c1 (stereo not drawn),-5,2,-2,6,1,-3,.,.
CCCCN1C(=O)/C(=C\c2ccco2)C(=O)N(CCc2ccccc2)C1=O,21,26,4,43*,3,1,6,9
COc1ccc(-n2nnnc2C(c2cccc3ccccc23)N2CCC3(CC2)C(=O)NCN3c2ccccc2)cc1 (stereo not drawn),3,0,.,.,0,.,.,.
Cn1cccc1/C=C1/C(=O)NC(=O)N(Cc2ccc(F)cc2)C1=O,0,39,2,8,2,4,.,.
